target: T1, UniProt E9Q4X7; conditions: stereoisomer not certain
T1 sequence (whole entry): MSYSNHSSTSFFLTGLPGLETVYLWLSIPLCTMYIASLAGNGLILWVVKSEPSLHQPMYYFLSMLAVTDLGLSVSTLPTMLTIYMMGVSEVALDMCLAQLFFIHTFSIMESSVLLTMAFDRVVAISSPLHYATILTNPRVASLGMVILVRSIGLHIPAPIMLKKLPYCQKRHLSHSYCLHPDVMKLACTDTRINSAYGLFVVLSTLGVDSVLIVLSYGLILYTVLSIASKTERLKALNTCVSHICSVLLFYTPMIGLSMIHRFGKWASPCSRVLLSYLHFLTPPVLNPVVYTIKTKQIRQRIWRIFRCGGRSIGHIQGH
Method in brief: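 Transient luciferase assays in mammalian cell lines were common, though methods varied by source. The values come from published papers and their supplementary material, with extra details from the original authors when needed. Responsive refers to a measured signal the original authors judged statistically different from baseline, and non-responsive (inactive) to the remainder.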
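Also: active if original authors judged signal statistically different from baseline.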

| Structure (SMILES) | odorant receptor agonist call |
| --- | --- |
| C=C(CC)CCCC(C)(C)O | inactive |
| C=CC(C)=CCC=C(C)CCC=C(C)C | inactive |
| CC(=O)C=CC1=C(C)CCCC1(C)C | inactive |
| O=C(OCc1ccccc1)c1ccccc1O | inactive |
| CCc1ccccc1O | inactive |
| CC(C)=C1CCC(C)CC1=O (stereo not drawn) | inactive |
| CC=CC(=O)C1=C(C)CCCC1(C)C | inactive |
| CNc1ccccc1C(=O)OC | inactive |
| C=CC(=C)CCC=C(C)C | inactive |
| CCCCCC(C=O)=Cc1ccccc1 | inactive |
| OCC=Cc1ccccc1 | inactive |
| CC(C)CS | inactive |
| C1CCOC1 | inactive |
| Cc1ccc(OC(=O)C(C)C)cc1 | inactive |
| OCCc1ccccc1 | inactive |
| CC(=O)OCc1ccc2c(c1)OCO2 | inactive |
| C=CC(=O)CCCCC | inactive |

| Structure (SMILES) | odorant receptor agonist call |
| --- | --- |
| CCCCCCC=CC=O | inactive |
| O=C([O-])CCCCCCC(=O)[O-].[H+].[H+] | inactive |
| CCN(CC)CC | inactive |
| COC(OC)c1ccccc1 | inactive |
| CC(CC=O)CCCC(C)(C)O (stereo not drawn) | inactive |
| CCCCCC(C)O (stereo not drawn) | inactive |
| CC=Cc1ccc(OC)cc1 | inactive |
| CCCO | inactive |
| CCCCCOC(=O)CC | inactive |
| CC(C)=CCCC(C)=CCOC(=O)C(C)C | inactive |
| CCCCCCC(=O)OCCCC | inactive |
| CC(C)CCN | inactive |
| c1ccc2ncccc2c1 | inactive |
| C=C(C)C1CCC(C)C(O)C1 (stereo not drawn) | inactive |
| CC1CCC(C(C)C)C(=O)C1 (stereo not drawn) | inactive |
| CCCCCCCCCC=CC=O | inactive |

Source: the M2OR odorant receptor database
